SENP1 inh – inhibitors of human SENP1 SUMO protease catalytic domain; Q9P0U3; recombinant SENP1 catalytic domain, CyPet-SUMO1-YPet FRET cleavage; inhibition, % at 10 µM; 360,000 tested, 0.21% active;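 active = inhibition at least 30% at 10 µM, raw YFP signal under a set limit, fluorescence ratio 0.5 to 1.5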
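System: Recombinant human SENP1 catalytic domain, His6-tagged | Incubation: Enzyme reaction for 50 min at room temperature, dark | Medium: Tris pH 8 with BME, BSA, NP40 and catalase | Also added: 25 nM SUMO1 FRET substrate | Compound: 10 µM single point, 0.5% DMSO | Measured by: FRET fluorescence in CFP and YFP emission channels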
HNF4A DNA FP – change in binding of human HNF4 alpha to DNA | HNF4a-FITC DNA binding, fluorescence polarization, 1 h | 360,000 tested, 0.3% active | activity change, % at 10 µM; in the data active = activity change above about 30%, passing the limit was not always enough
TPT1 inh – C. albicans TPT1 enzyme inhibition; recombinant caTPT1, FP RNA substrate dephosphorylation; inhibition, % at 5 µM; 300,000 tested, 0.81% active;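 active = inhibition above the mean of all tested compounds plus 3 SD, set per screening campaign, cut at about 24% in these data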
ATG4B inhibitor – ATG4B (human) cysteine protease inhibition; inhibition, % at 8.33 µM; ATG4B cleavage of LC3-PLA2, NBD-HPC fluorescence, 1 h; 340,000 tested, 0.51% active; AID 504462; Q9Y4P1; in the data active = inhibition above about 40%
Target sequence (Q9Y4P1 whole entry, looked up): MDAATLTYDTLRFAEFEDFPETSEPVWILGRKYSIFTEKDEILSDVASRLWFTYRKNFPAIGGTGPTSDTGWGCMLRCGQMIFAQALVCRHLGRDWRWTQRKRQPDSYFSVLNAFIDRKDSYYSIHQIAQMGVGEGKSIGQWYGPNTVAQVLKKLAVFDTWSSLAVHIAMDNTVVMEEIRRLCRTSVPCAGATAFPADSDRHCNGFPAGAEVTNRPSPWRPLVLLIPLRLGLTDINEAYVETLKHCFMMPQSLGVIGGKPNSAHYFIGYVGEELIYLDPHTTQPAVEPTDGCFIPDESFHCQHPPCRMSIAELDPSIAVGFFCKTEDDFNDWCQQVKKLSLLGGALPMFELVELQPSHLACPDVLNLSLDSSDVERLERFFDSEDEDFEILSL
CSN deneddyl inh – inhibitors of human CSN-mediated cullin deneddylation. Q92905. Purified CSN, SCF-Nedd8-OG deneddylation, fluorescence polarization. inhibition, % at 12.5 µM. 360,000 tested, 0.38% active;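 active = pattern-corrected inhibition above about 35%, with an unprinted fluorescence ratio check between 0.5 and 1.5, limit read from the data, passing the limit was not always enough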
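Schedule: reaction 90 min, room temperature / Assay system: HEK293T-derived human Csn5 enzyme / Input: Csn5 at 0.24 nM final / Measure: inhibition of Csn5 cleavage, % / Control set: substrate-only high control, full reaction low control / Technique: fluorescence polarization of the substrate / Buffer or medium: Tris/NaCl/DTT buffer, pH 7.5 / Reagent: SCFSkp2-Nedd8OG substrate at 10 nM final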
Rpn11 block – Rpn11 (human) deubiquitinase inhibition | O00487 | human 26S proteasome, Ub4-pepOG fluorescence polarization; 20S core pre-blocked with epoxomicin | inhibition, % at 20 µM | 360,000 tested, 0.59% active | AID 588493;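 active = inhibition at 20 µM, scaled to each plate's controls, above about 33%, limit read from the data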
Target sequence (O00487 whole entry, looked up): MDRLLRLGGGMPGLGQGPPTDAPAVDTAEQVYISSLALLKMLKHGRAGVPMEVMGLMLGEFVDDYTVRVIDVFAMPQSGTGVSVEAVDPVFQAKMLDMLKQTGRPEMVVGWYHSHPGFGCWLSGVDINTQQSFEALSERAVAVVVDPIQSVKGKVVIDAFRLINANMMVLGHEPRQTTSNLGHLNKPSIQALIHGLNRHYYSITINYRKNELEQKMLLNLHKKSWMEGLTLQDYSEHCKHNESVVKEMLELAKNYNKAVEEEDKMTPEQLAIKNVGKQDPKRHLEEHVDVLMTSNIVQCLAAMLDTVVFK
TPT1 inh confirm – TPT1 (C. albicans) inhibition, confirmation. shares compounds with TPT1 inh. recombinant caTPT1, fluorescence polarization, RNase T1 coupled. inhibition, % at 5 µM. 2,400 tested, 74% active. AID 2149;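 active = inhibition above the primary screen limit, the mean inhibition of all tested compounds plus 3 SD, cut at about 25% in these data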
RNase T1 counter – RNase T1 inhibition in TPT1 counter-screen | shares compounds with TPT1 inh | RNase T1 cleavage, fluorescence polarization, 1536-well | inhibition, % at 5 µM | 2,400 tested, 83% active | AID 2153;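 active = inhibition above the solvent-only control well mean plus 3 SD, limit set per screening run, cut at about 23% in these data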;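 note: inhibitors block cleavage so intact labeled substrate keeps polarization high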
Numbers stand for hits; 0 = inactive; - = no result given. An excerpt weighted towards active compounds, which were near 2% of everything screened.

SMILES | SENP1 inh | HNF4A DNA FP | TPT1 inh | ATG4B inhibitor | CSN deneddyl inh | Rpn11 block | TPT1 inh confirm | RNase T1 counter
CC(C)=CCn1c2ccc(NC(=O)NCc3ccc(F)cc3)cc2c(=O)n1C | 0 | 0 | - | - | 0 | 0 | - | -
CC1CCCN(C(=O)c2ccc3c(=O)n(C4CCCC4)c(=S)[nH]c3c2)C1 (stereo not given) | 0 | 0 | 0 | 0 | 0 | 0 | - | -
CCOC(=O)[C@]12CCCC=C1N(CCc1ccc(OC)c(OC)c1)C(=O)[C@H](CC(=O)NCCCCc1ccccc1)C2 | 0 | 0 | - | - | 0 | - | - | -
Cc1ccc(NC(=O)N/C=C/c2ccco2)cc1C | 0 | 0 | 24 | 0 | 0 | - | 61 | 73
Cc1ccc(NC(=O)N/C=C/c2ccco2)c(C)c1 | 0 | 0 | 0 | 0 | 0 | 0 | - | -
C#CCOCCOCCOCCNc1nc(N2CCN(C(=O)CCCCCCCCCCNC(=O)[C@H](CO)n3cc(CCCCCN)nn3)CC2)nc(N2CCN(C(=O)CCCCCCCCCCNC(=O)[C@H](CCCN=C(N)N)n3cc(C[C@@H](C)CC)nn3)CC2)n1 | - | - | 0 | - | - | - | - | -
CCOc1ccccc1-c1nnc(SCC(=O)NC2CC2)n1CC | 0 | 0 | 0 | 0 | 0 | 0 | - | -
NC(=O)N/N=C/c1ccc(-c2ccc([N+](=O)[O-])cc2)o1 | 0 | 0 | 0 | 0 | 0 | 0 | - | -
Cc1ccc(S(=O)(=O)NN2C(=O)/C(=C/c3cccn3C)SC2=S)cc1 | - | - | 57 | - | - | - | 60 | 74
CCOC(=O)N1CCN(c2cc(=O)n(-c3cccc(C)c3)c(=O)[nH]2)CC1 | 0 | 0 | 110 | 0 | 0 | 0 | 0 | 0
CN1CCc2c(sc(NC(=O)c3ccc4ccccc4c3)c2C(N)=O)C1 | 0 | 0 | 34 | - | 0 | - | 25 | 34
Cc1ccc(SC(C)C(=O)NCc2ccncc2)cc1 (stereo not given) | 0 | 0 | 114 | 0 | 0 | 0 | 0 | 0
COc1cc(N2CCCC2)c(OC)cc1/C=C1/NC(=S)NC1=O | 0 | 0 | 130.8 | 0 | 0 | - | 138.4 | 128.8
COc1ccc(C2=NN(c3nc(-c4ccc(CNC(C)=O)cc4)cs3)C(c3ccco3)C2)cc1 (stereo not given) | 0 | 0 | 31 | 0 | 0 | 0 | 0 | 0
Nc1ccc2c(c1)Cc1cc([N+](=O)[O-])ccc1-2 | 0 | 37 | 53 | 0 | 0 | 0 | 56 | 65
COc1ccc(N2CCN(Cc3nc4scc(-c5ccccc5)c4c(=O)[nH]3)CC2)cc1 | 0 | 0 | 0 | 0 | 0 | 0 | - | -
CN(Cc1cccc(F)c1)C(=O)C1CC(=O)N(Cc2ccco2)C1 (stereo not given) | 0 | 0 | - | - | 0 | 0 | - | -
CCc1ccccc1NC(=O)/C(C#N)=C/c1ccc(Sc2ccccc2)o1 | 0 | 0 | 0 | 0 | 0 | 0 | - | -
Cn1nnnc1SCc1nc2scc(-c3ccc(Cl)cc3)c2c(=O)[nH]1 | 0 | 39 | 29 | 0 | 0 | - | 50 | 59
N#Cc1ccc(-c2cn3c(n2)SCC3)cc1 | 0 | 0 | - | 0 | 0 | 0 | - | -
CC1(C)Cc2c(sc3nc(-c4ccccc4)oc(=O)c23)CO1 | 0 | 0 | 0 | 0 | 0 | 0 | - | -
CC(C)(C)C(=O)NNC(=O)C1CC1(c1ccccc1)c1ccccc1 (stereo not given) | 0 | 0 | 0 | 0 | 0 | 0 | - | -
CCC(=O)Nc1sc2c(c1C(N)=O)CCN(Cc1ccccc1)C2 | 0 | 0 | 0 | 0 | 0 | 0 | - | -
Cc1ccccc1C(=O)NNS(=O)(=O)c1ccc(F)cc1 | 0 | 0 | - | - | 0 | 0 | - | -
O=C(CC[C@H]1O[C@@H](n2ccc(=O)[nH]c2=O)[C@H](O)[C@@H]1O)NCCN1CCOCC1 | 0 | 0 | - | - | 0 | 0 | - | -
SMILES | SENP1 inh | HNF4A DNA FP | TPT1 inh | ATG4B inhibitor | CSN deneddyl inh | Rpn11 block | TPT1 inh confirm | RNase T1 counter
Cc1ccc(CC(=O)CCc2ccccc2)cc1 | 0 | 0 | 33.6 | 0 | 0 | 0 | 0 | 0
CCCNC(=O)Cn1c(=O)/c(=C\c2ccc(-c3cccc([N+](=O)[O-])c3)o2)s/c1=C\C(=O)C(C)(C)C | 0 | 0 | 50 | 0 | 0 | 0 | 0 | 0
NC(=O)c1c(NC(=O)c2c(F)cccc2F)sc2c1CCN(Cc1ccccc1)C2 | 0 | 0 | 36 | 0 | 0 | 0 | 0 | 23
CC(=O)c1cccc(OCc2cc(C(=O)N3C[C@@H](C)O[C@@H](C)C3)no2)c1 | 0 | 0 | 0 | 0 | 0 | 0 | - | -
COc1ccc(-n2c(N)c(C(=O)NCc3ccco3)c3nc4ccccc4nc32)c(OC)c1 | 0 | 0 | 39.2 | 0 | 0 | 0 | 0 | 0
CCn1c(O)c(/C=N/N=C/c2ccccc2)c2ccc(C3=NNC(=O)CC3)cc21 | 0 | 0 | 60.8 | 0 | 0 | - | 71.9 | 84.3
O=C(COc1ccc(Nc2ccccc2)cc1)OCC(=O)N1CCCCC1 | 0 | 0 | 0 | 0 | 0 | 0 | - | -
CCC1C/C(=C/c2ccco2)C(=O)/C(=C/c2ccco2)C1 (stereo not given) | - | - | 68 | - | - | - | 75 | 80
CS(=O)(=O)Oc1ccc2c(c1)O/C(=C\c1cccnc1)C2=O | 0 | 0 | 0 | 0 | 0 | 0 | - | -
CCCNC(=O)Cn1c(=O)/c(=C\c2ccc(-c3ccc([N+](=O)[O-])cc3)o2)s/c1=C\C(=O)C(C)(C)C | 0 | 0 | 109 | 0 | 0 | - | 99 | 99
Cc1ccc(NC(=O)c2ccc(NCCc3ccccc3)c([N+](=O)[O-])c2)cc1F | 0 | 54.0 | 58.7 | 0 | 0 | - | 107.9 | 112.8
O=C(Cc1ccc(Cl)c(Cl)c1)Nc1cccc(S(=O)(=O)N2CCOCC2)c1 | 0 | 0 | 62 | 0 | 0 | 0 | 0 | 0
COc1cc2c(cc1OC)CN(C(=O)c1oc3ccccc3c1C)CC2 | 0 | 0 | 0 | 0 | 0 | 0 | - | -
Cc1ccc(C(=O)N/C(=C/c2ccc(-c3ccc([N+](=O)[O-])cc3)o2)C(=O)NCCCN(C)C)cc1 | 0 | 0 | 26 | 0 | 0 | 0 | 24 | 33
O=C(O/N=C1/CCCc2occc21)c1ccc(Cl)cc1Cl | 0 | 0 | 0 | 0 | 0 | 0 | - | -
Cc1sc2nc(CSCC(=O)N(C)c3ccccc3)[nH]c(=O)c2c1C | 0 | 0 | 0 | 0 | 0 | 0 | - | -
CC1CCN(CC(=O)Nc2sc3c(c2C#N)CCC3)CC1 | 0 | 0 | 39.1 | 0 | 0 | 0 | 0 | 0
COC(=O)[C@@]1(Cc2ccc(F)cc2)[C@H]2c3cc(C(=O)N(C)C)n(CCCNc4ncc(C(F)(F)F)cc4Cl)c3C[C@H]2CN1C(=O)c1ccccc1 | 0 | 0 | - | - | 0 | - | - | -
CCCCN(C(=O)CCN1C(=O)C2CC=CCC2C1=O)c1c(N)n(CCCC)c(=O)[nH]c1=O (stereo not given) | 0 | 0 | - | 0 | 0 | 0 | - | -
N#CCc1nc(C(c2ccccc2)c2ccccc2)no1 | 0 | 0 | 25 | 0 | 0 | - | 0 | 28
Oc1[nH]c2ccccc2c1/C=N/c1nccs1 | 0 | 0 | 36.2 | 0 | 0 | 0 | 34.6 | 44.8
Nc1ccc(N=Nc2ccc(N)cc2)cc1 | 0 | 0 | 0 | 0 | 0 | 0 | - | -
Cc1ccc(C(=O)N/C(=C\c2ccc(-c3cccc([N+](=O)[O-])c3)o2)C(=O)NC(C)(C)C)cc1 | 0 | 0 | 0 | 0 | 0 | 0 | - | -

Screening data from PubChem.
